The source made the active and inactive calls. The calls are words filed in the database; no cut-off is given here.

We go through six compounds from ChEMBL document CHEMBL1759858, “The novel anti-tumor agents of 4-triazol-1,8-naphthalimides: synthesis, cytotoxicity, DNA intercalation and photocleavage” (Eur J Med Chem, 2011).

Assay [1] relates to Nucleic Acid. Put plainly: Induction of DNA cleavage measured using 2 hrs UV-irradiated Escherichia coli super coiled pBR322 DNA assessed as formation of relaxed open circular form 2 DNA at 100 uM by agarose gel electrophoresis. The format is nucleic-acid assay. The gist of the method:
(§1)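 Supercoiled pBR322 plasmid (0.05 mM bp) in Tris-HCl (pH 7.5) was incubated with compound at 37 °C and irradiated with 365 nm UV for 2 h. Controls were DNA alone, with and without irradiation. Cleavage forms were resolved on 1% agarose gel electrophoresis.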

Assay [2] deals with Calf thymus DNA. Put plainly: Binding affinity to calf thymus DNA assessed as DNA damage at increasing compound to DNA ratio by viscosity measurement. The format is nucleic-acid assay. The following applies: Bos taurus. In short, it runs like this:
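Calf thymus DNA was dissolved in 30 mM Tris-HCl (pH 7.5), held overnight at 4 °C, sonicated for 10 min and filtered to remove insoluble material. Viscosity was then measured as the compound-to-DNA ratio was increased.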

Assay [3] concerns MCF7. Put plainly: Cytotoxicity against human MCF7 cells after 48 hrs by MTT assay. Type of assay: functional, cell-based. The following applies: MCF7, 48 h. In short, it runs like this: (§2)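 MCF-7 and 7721 cells were plated at 1 × 10⁵ cells/ml and exposed for 48 h to a concentration range of compound added from DMSO (final DMSO/medium below 0.001). MTT (5 mg/mL stock in PBS) was added for 3 h, and formazan was dissolved in SDS 200 g/L/50% formamide lysis buffer (pH 4.7). Absorbance was read at 570 nm, with ≥3 experiments. IC50 was taken from mean % absorbance plotted against concentration.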

For assay [4], the system named is HeLa. Put plainly: Cytotoxicity against human HeLa cells after 48 hrs by MTT assay. The format is functional, cell-based.
Assay [5] deals with SMMC-7721. Put plainly: Cytotoxicity against human SMMC7721 cells after 48 hrs by MTT assay. The format is functional, cell-based. The following applies: SMMC-7721, 48 h. In short, it runs like this:
as §2

Assay [6] relates to Calf thymus DNA. Put plainly: Binding affinity to calf thymus DNA at compound to DNA ratio of <= 0.20 by circular dichroism. The following applies: Bos taurus. The format is nucleic-acid assay. In short, it runs like this: (§3)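 CD spectra were recorded on calf thymus DNA at a fixed concentration in Tris-HCl buffer (pH 7.0). Compound was titrated at R (compound/DNA) ratios of 0.02, 0.04, 0.10, 0.16, 0.20, 0.30, 0.40, 0.60, 0.80, 1.00, 1.2 and 1.40, and compared with free DNA.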

Assay [7] concerns Calf thymus DNA. Put plainly: Binding affinity to calf thymus DNA at compound to DNA ratio of >0.20 to < 0.80 by circular dichroism. The format is nucleic-acid assay. The settings on record: Bos taurus. The gist of the method:
as §3

Assay [8] deals with Calf thymus DNA. Put plainly: Binding affinity to calf thymus DNA at compound to DNA ratio of > 0.80 by circular dichroism. Type of assay: nucleic-acid assay. The settings on record: Bos taurus. In short, it runs like this: as §3
For assay [9], the system named is Nucleic Acid. Put plainly: Induction of DNA cleavage measured using 2 hrs UV-irradiated Escherichia coli super coiled pBR322 DNA assessed as formation of linear form 3 DNA at 100 uM by agarose gel electrophoresis. Type of assay: nucleic-acid assay. In short, it runs like this: as §1
Assay [10] deals with Calf thymus DNA. Put plainly: Binding affinity to calf thymus DNA assessed as induction of hypochromatic effect by spectrophotometry. The format is nucleic-acid assay. The following applies: Bos taurus. In short, it runs like this:
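UV-vis absorption spectra of a fixed compound concentration were recorded during stepwise addition of calf thymus DNA in 30 mM Tris-HCl (pH 7.5). Hypochromicity and bathochromic shift were monitored, and the binding constant was calculated from an equation applied to the absorbance data.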

The subject of assay [11] is MCF7. Put plainly: Ratio of IC50 for amonafide to compound for human MCF7 cells. The format is functional. The gist of the method:
(§4)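 The ratio compares IC50s from the 48 h MTT assay on MCF-7 or 7721 cells (1 × 10⁵ cells/ml, readout at 570 nm, ≥3 experiments). Amonafide was run as the control under the same conditions, and the ratio is its IC50 divided by the compound's.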

Assay [12] deals with HeLa. Put plainly: Ratio of IC50 for amonafide to compound for human HeLa cells. The format is functional.
The subject of assay [13] is SMMC-7721. Put plainly: Ratio of IC50 for amonafide to compound for human SMMC7721 cells. Type of assay: functional. In short, it runs like this: as §4

As to `O=C1c2cccc3c(-n4cc(-c5ccccc5)nn4)ccc(c23)C(=O)N1CCO`, the result with Nucleic Acid [1] was Active. Besides, the outcome in the assay with Calf thymus DNA [2] was inactive. In addition, the IC50 in the assay on MCF7 [3], in the assay on HeLa [4] and in the assay with SMMC-7721 [5] was > 100 µM each time.
In the case of `CCN(CC)CCN1C(=O)c2cccc3c(-n4cc(-c5ccccc5)nn4)ccc(c23)C1=O`, the result in the assay with Calf thymus DNA [6], in the assay with Calf thymus DNA [7], in the assay with Nucleic Acid [1] and in the assay on Nucleic Acid [9] was Active. The result with Calf thymus DNA [8] was inactive. Also, the figures for the 50% inhibitory concentration (IC50) with MCF7 [3], in the assay with HeLa [4] and in the assay on SMMC-7721 [5] were 1.09 µM, 26.9 µM and 1.89 µM, respectively.
In the case of `CN(C)CCN1C(=O)c2cccc3c(-n4cc(-c5ccccc5)nn4)ccc(c23)C1=O`, in the assay with Calf thymus DNA [10], the Kb was found to be 2.95 ×10⁵ /M. Moreover, the result with Nucleic Acid [1], in the assay with Calf thymus DNA [2] and in the assay on Nucleic Acid [9] was Active. Also, the values for the IC50 in the assay with MCF7 [3], in the assay on HeLa [4] and in the assay on SMMC-7721 [5] were 0.323 µM, 1.02 µM and 0.463 µM, respectively. In addition, the entries for the “Ratio IC50” value with MCF7 [11], in the assay on HeLa [12] and in the assay with SMMC-7721 [13] were 5.2, 1.7 and 9.2, respectively.
Consider `CCCCN1C(=O)c2cccc3c(-n4cc(-c5ccccc5)nn4)ccc(c23)C1=O`, for which the result with Nucleic Acid [1] was Active. Further, the IC50 amounted to 19.5 µM with MCF7 [3], 19.6 µM in the assay with HeLa [4] and 32.9 µM with SMMC-7721 [5].
For `O=C1c2cccc3c(-n4cc(-c5ccccc5)nn4)ccc(c23)C(=O)N1CCN1CCNCC1` the same measures were “Active”, 0.836 µM, 96.7 µM and 1.54 µM.
Regarding `CN(C)CCN1C(=O)c2cccc3cc(N)cc(c23)C1=O` [AMONAFIDE], the IC50 came to 1.68 µM in the assay with MCF7 [3], 1.73 µM in the assay with HeLa [4] and 4.27 µM with SMMC-7721 [5].
